Measured values gathered from unrelated publications.
Lines come from different studies, so protocols differ.
Target: Activin receptor type-2A (ACVR2A, Homo sapiens, UniProt P27037)

SMILES | read-out | mode | method | concentration | measurement | result
CCN1CCC2(CC1)NC(=O)c1c(c3ccc(Cl)c(Cl)c3n1C)C2C#N (racemic) | thermal stability |  | DSF | 10 µM | ΔTm | 0.1 °C
CN1CC(Oc2cnc(C#N)cc2-c2ccn3nc(NC(=O)C4CC4)cc3c2)C1 | enzyme activity | inhibitor |  | 1 µM | inhibition | 7%
Cn1c2c(Cl)c(Cl)ccc2c2cc[nH]c(=O)c21 | thermal stability |  | DSF | 10 µM | ΔTm | 2.7 °C
Cc1ccc(C(=O)NCc2ccsc2)cc1C#Cc1cn(C(C)C)c2ncnc(N)c12 | enzyme activity | inhibitor |  | 1 µM | activity vs control | 93%
Nc1ncnc2occ(-c3ccc(NC(=O)Nc4cc(C(F)(F)F)ccc4F)cc3)c12 | cell-free assay |  |  | 20 µM | remaining signal | 45%
Cc1ccc(C(=O)Nc2ccc(CN3CCN(C)CC3)c(C(F)(F)F)c2)cc1C#Cc1cnc2cccnn12 | enzyme activity |  |  | 23.5 nM | remaining activity | 86%
COc1cc(Cl)c(C(=O)N[C@@H](CN[C@H]2CC[C@@H](N)CC2)Cc2ccc(C#N)cc2)cc1-c1ccc(CN[C@H](C)c2ccc(C)cc2)o1 | enzyme activity | inhibitor |  | 1 µM | remaining activity | 94%
Cn1c2c(Cl)c(Cl)ccc2c2cc(N)[nH]c(=O)c21 | thermal stability |  | DSF | 10 µM | ΔTm | 0.6 °C
CC(C)(C)c1nc2c(s1)c1nc(N)ncc1c1ccc(NS(=O)(=O)c3c(F)cccc3F)c(F)c12 | enzyme activity | inhibitor | radiometric | 1 µM | remaining activity | 74%
COc1cccc(CNC(=O)c2nc3scc(COCc4ccc(C(=O)O)cc4)c3c(=O)[nH]2)c1 | cell-free assay |  | competition with immobilised ligand | 1 µM | remaining binding | 92.9%
CC(C)(C)c1nc(-c2cccc(NS(=O)(=O)c3c(F)cccc3F)c2F)c(-c2ccnc(N)n2)s1 | enzyme activity | inhibitor | radiometric | 1 µM | remaining activity | 9%
CCC(=O)N[C@H]1CC[C@@H](C(=O)N(C)c2ccc(-c3nc4ccccc4o3)cc2)C1 | cell-free assay |  | competition with immobilised ligand | 1 µM | remaining binding | 98%
